Measured values from ChEMBL document CHEMBL5136968, “Posttranslational modifications of α-conotoxins: sulfotyrosine and C-terminal amidation stabilise structures and increase acetylcholine receptor binding” (RSC Med Chem, 2021).
Positions of bridges follow the written chain, without caps; N, C: chain ends. Non-standard residues stand in square brackets, D forms with d. Residues, ends and D or L forms follow the SMILES beside them. sY = N[C@@H](Cc1ccc(OS(=O)(=O)O)cc1)C(=O)O

Experiments:
[1] = Displacement of [3H]-epibatidine from Aplysia californica Acetylcholine-binding protein measured after 1 hr by liquid scintillation counter
Outline: (§1)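 Recombinant AChBP expressed in E. coli (IPTG induction, 16 °C), coated onto wells at 1 ng μL−1. Incubated 1 h at 4 °C with [3H]-epibatidine (1 nM final) and increasing peptide in PBS with 0.05% BSA. Unbound ligand washed off; bound radioactivity counted by liquid scintillation. One-site competition fit gives Ki. Triplicate, three independent experiments; pKi as mean with 95% CI.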

[2] = target: Acetylcholine-binding protein (Lymnaea stagnalis, UniProt P58154); test: Displacement of [3H]-epibatidine from Lymnaea stagnalis Acetylcholine-binding protein measured after 1 hr by liquid scintillation counter; outline: as §1
Sequence of Acetylcholine-binding protein (P58154 whole entry): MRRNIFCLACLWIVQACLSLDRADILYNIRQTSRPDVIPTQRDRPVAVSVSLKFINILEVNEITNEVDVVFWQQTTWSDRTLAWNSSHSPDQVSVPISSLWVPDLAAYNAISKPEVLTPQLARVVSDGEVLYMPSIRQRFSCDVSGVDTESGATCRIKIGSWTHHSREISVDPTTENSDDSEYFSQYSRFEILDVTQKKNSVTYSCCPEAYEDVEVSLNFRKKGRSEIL

[3] = target: Neuronal acetylcholine receptor; alpha3/beta4 (Homo sapiens, UniProt P30926+P32297); test: Antagonist activity at human alpha3beta4 nAChR in SH-SY5Y cells assessed as inhibition of calcium flux by FLIPR assay; format: cell-based
Sequence of Neuronal acetylcholine receptor; alpha3/beta4 (P30926 whole entry): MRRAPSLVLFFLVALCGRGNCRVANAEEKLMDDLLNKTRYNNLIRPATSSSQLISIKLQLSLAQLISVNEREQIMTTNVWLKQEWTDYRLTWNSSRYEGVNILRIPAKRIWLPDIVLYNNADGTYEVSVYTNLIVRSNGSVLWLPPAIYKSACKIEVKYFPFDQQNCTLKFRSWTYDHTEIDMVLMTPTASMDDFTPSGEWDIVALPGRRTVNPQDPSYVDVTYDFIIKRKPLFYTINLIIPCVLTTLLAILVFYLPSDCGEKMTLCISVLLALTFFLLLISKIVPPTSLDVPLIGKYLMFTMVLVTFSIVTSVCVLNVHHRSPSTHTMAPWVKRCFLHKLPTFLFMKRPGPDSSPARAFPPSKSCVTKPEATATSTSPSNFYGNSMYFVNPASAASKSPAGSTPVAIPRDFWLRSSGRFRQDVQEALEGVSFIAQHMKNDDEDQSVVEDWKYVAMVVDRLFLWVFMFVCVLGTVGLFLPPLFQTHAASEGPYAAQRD
Sequence of Neuronal acetylcholine receptor; alpha3/beta4 (P32297 whole entry): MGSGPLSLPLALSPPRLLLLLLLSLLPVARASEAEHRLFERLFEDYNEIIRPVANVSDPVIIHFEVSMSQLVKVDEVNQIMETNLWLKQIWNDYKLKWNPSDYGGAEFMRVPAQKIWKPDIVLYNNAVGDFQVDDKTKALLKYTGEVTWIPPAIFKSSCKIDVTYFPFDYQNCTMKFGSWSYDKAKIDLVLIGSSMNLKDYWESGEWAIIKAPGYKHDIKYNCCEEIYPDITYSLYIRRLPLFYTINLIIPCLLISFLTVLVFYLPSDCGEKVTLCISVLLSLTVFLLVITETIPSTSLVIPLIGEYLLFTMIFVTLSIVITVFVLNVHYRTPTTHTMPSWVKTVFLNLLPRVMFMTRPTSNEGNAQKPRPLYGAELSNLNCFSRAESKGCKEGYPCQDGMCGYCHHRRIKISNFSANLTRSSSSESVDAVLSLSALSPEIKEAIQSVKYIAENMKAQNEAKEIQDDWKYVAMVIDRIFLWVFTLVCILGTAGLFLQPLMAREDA
Outline: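 SH-SY5Y cells (endogenous α3β4), grown in RPMI with 15% FBS, plated 100 000/well and cultured 48 h. Loaded with calcium 4 dye for 30 min at 37 °C. Peptides in PSS (pH 7.4) added 10 min before nicotine 30 μM. Fluorescence read at 470–495 nm excitation, 515–575 nm emission, every 1 s. Normalised to maximal nicotine response; four-parameter Hill fit; pIC50. Triplicate, three independent experiments.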

Compound	pKi [1]	Ki [2]	IC50 [3]
C[C@@H]1NC(=O)[C@H](C)NC(=O)[C@@H]2CSSC[C@H](NC(=O)CNC(=O)CN)C(=O)N[C@@H](CSSC[C@@H](C(N)=O)NC(=O)[C@H](Cc3ccc(OS(=O)(=O)O)cc3)NC(=O)[C@H](CC(=O)O)NC(=O)[C@H](CCC(N)=O)NC(=O)[C@H](CC(N)=O)NC(=O)[C@H](CC(N)=O)NC1=O)C(=O)N[C@@H](CO)C(=O)N[C@@H](Cc1cnc[nH]1)C(=O)N1CCC[C@H]1C(=O)N[C@@H](C)C(=O)N2	9.4	5.37 µM	
C[C@@H]1NC(=O)[C@H](C)NC(=O)[C@@H]2CSSC[C@H](NC(=O)CNC(=O)CN)C(=O)N[C@@H](CSSC[C@@H](C(=O)O)NC(=O)[C@H](Cc3ccc(O)cc3)NC(=O)[C@H](CC(=O)O)NC(=O)[C@H](CCC(N)=O)NC(=O)[C@H](CC(N)=O)NC(=O)[C@H](CC(N)=O)NC1=O)C(=O)N[C@@H](CO)C(=O)N[C@@H](Cc1cnc[nH]1)C(=O)N1CCC[C@H]1C(=O)N[C@@H](C)C(=O)N2	8	> 100 µM	
C[C@@H]1NC(=O)[C@H](C)NC(=O)[C@@H]2CSSC[C@H](NC(=O)CNC(=O)CN)C(=O)N[C@@H](CSSC[C@@H](C(N)=O)NC(=O)[C@H](Cc3ccc(O)cc3)NC(=O)[C@H](CC(=O)O)NC(=O)[C@H](CCC(N)=O)NC(=O)[C@H](CC(N)=O)NC(=O)[C@H](CC(N)=O)NC1=O)C(=O)N[C@@H](CO)C(=O)N[C@@H](Cc1cnc[nH]1)C(=O)N1CCC[C@H]1C(=O)N[C@@H](C)C(=O)N2	8.96	24.5 µM	
C[C@@H]1NC(=O)[C@H](C)NC(=O)[C@@H]2CSSC[C@H](NC(=O)CNC(=O)CN)C(=O)N[C@@H](CSSC[C@@H](C(=O)O)NC(=O)[C@H](Cc3ccc(OS(=O)(=O)O)cc3)NC(=O)[C@H](CC(=O)O)NC(=O)[C@H](CCC(N)=O)NC(=O)[C@H](CC(N)=O)NC(=O)[C@H](CC(N)=O)NC1=O)C(=O)N[C@@H](CO)C(=O)N[C@@H](Cc1cnc[nH]1)C(=O)N1CCC[C@H]1C(=O)N[C@@H](C)C(=O)N2	8.66	> 100 µM	
CSCC[C@@H]1NC(=O)[C@H](CC(N)=O)NC(=O)[C@@H]2CSSC[C@H](NC(=O)CN)C(=O)N[C@@H](CSSC[C@@H](C(N)=O)NC(=O)[C@H](Cc3ccc(O)cc3)NC(=O)[C@H](CC(=O)O)NC(=O)[C@@H]3CCCN3C(=O)[C@H](CC(N)=O)NC(=O)[C@H](CC(N)=O)NC1=O)C(=O)N[C@@H](CO)C(=O)N[C@@H](CC(=O)O)C(=O)N1CCC[C@H]1C(=O)N[C@@H](CCCNC(=N)N)C(=O)N2 (H-GCCSDPRCNMNNPDYC-NH2; disulfide 2-8, 3-16)	7.57	> 100 µM	0.347 µM
CSCC[C@@H]1NC(=O)[C@H](CC(N)=O)NC(=O)[C@@H]2CSSC[C@H](NC(=O)CN)C(=O)N[C@@H](CSSC[C@@H](C(=O)O)NC(=O)[C@H](Cc3ccc(O)cc3)NC(=O)[C@H](CC(=O)O)NC(=O)[C@@H]3CCCN3C(=O)[C@H](CC(N)=O)NC(=O)[C@H](CC(N)=O)NC1=O)C(=O)N[C@@H](CO)C(=O)N[C@@H](CC(=O)O)C(=O)N1CCC[C@H]1C(=O)N[C@@H](CCCNC(=N)N)C(=O)N2 (H-GCCSDPRCNMNNPDYC-OH; disulfide 2-8, 3-16)	6	> 100 µM	1.35 µM
CSCC[C@@H]1NC(=O)[C@H](CC(N)=O)NC(=O)[C@@H]2CSSC[C@H](NC(=O)CN)C(=O)N[C@@H](CSSC[C@@H](C(N)=O)NC(=O)[C@H](Cc3ccc(OS(=O)(=O)O)cc3)NC(=O)[C@H](CC(=O)O)NC(=O)[C@@H]3CCCN3C(=O)[C@H](CC(N)=O)NC(=O)[C@H](CC(N)=O)NC1=O)C(=O)N[C@@H](CO)C(=O)N[C@@H](CC(=O)O)C(=O)N1CCC[C@H]1C(=O)N[C@@H](CCCNC(=N)N)C(=O)N2 (H-GCCSDPRCNMNNPD[sY]C-NH2; disulfide 2-8, 3-16)	8.38	> 100 µM	0.0646 µM
CSCC[C@@H]1NC(=O)[C@H](CC(N)=O)NC(=O)[C@@H]2CSSC[C@H](NC(=O)CN)C(=O)N[C@@H](CSSC[C@@H](C(=O)O)NC(=O)[C@H](Cc3ccc(OS(=O)(=O)O)cc3)NC(=O)[C@H](CC(=O)O)NC(=O)[C@@H]3CCCN3C(=O)[C@H](CC(N)=O)NC(=O)[C@H](CC(N)=O)NC1=O)C(=O)N[C@@H](CO)C(=O)N[C@@H](CC(=O)O)C(=O)N1CCC[C@H]1C(=O)N[C@@H](CCCNC(=N)N)C(=O)N2 (H-GCCSDPRCNMNNPD[sY]C-OH; disulfide 2-8, 3-16)	6.5	> 100 µM	0.501 µM
